ChEMBL document CHEMBL1140336, “Synthesis, structure-activity relationships, and biological evaluation of fatty alcohol phosphates as lysophosphatidic acid receptor ligands, activators of PPARgamma, and inhibitors of autotaxin” (J Med Chem, 2005)

What was measured:
[1] = molecular target: T1, Lysophosphatidic acid receptor 2 (Homo sapiens, UniProt Q9HBW0); assay: Inhibition of LPA-induced calcium transients in RH7777 rat hepatoma cells expressing LPA2 receptor; No effect; format: functional, cell-based
Method in brief: (§1)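 Fura-2 Ca2+ assay. RH7777 cells stably expressing LPA1, LPA2 or LPA3, or PC-3 cells (endogenous LPA1-3), seeded at 50000 cells/well on poly-D-lysine and grown overnight. Serum-starved in modified Krebs, pH 7.4, for 6-8 h (PC-3: 12 h), then Fura-2 AM loaded for 35 min. Compound added at 15 s; wells read 80-120 s. Transient taken as peak minus baseline 340/380 ratio. Antagonism: LPA 18:1 coapplied; highest concentration 30 μM.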

[2] = Inhibition of LPA-induced calcium transients in PC-3 cells; format: functional, cell-based, Homo sapiens
Method in brief: (§2)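 PC-3 human prostate cancer cells, which express LPA1-3 endogenously, 50000 cells/well. Serum-starved 12 h in modified Krebs, loaded with Fura-2 AM, read in a FlexStation. Ca2+ transient = 340/380 ratio peak minus baseline. Agonism (Emax as % of maximal LPA 18:1 response) and inhibition of LPA-induced transients were measured.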

[3] = molecular target: T2, Lysophosphatidic acid receptor 1 (Homo sapiens, UniProt Q92633); assay: (§3) Inhibition of LPA-induced calcium transients in RH7777 rat hepatoma cells expressing LPA1 receptor; No effect; format: functional, cell-based
[4] = molecular target: T2, Lysophosphatidic acid receptor 1; assay: as §3; format: functional, cell-based; method in brief: as §1; remark: listed apart in the source
[5] = Binding affinity for Lysophosphatidic acid receptor in PC-3 cells; format: cell-based, Homo sapiens; method in brief: as §1
[6] = molecular target: T3, Lysophosphatidic acid receptor 3 (Homo sapiens, UniProt Q9UBY5); assay: Inhibition of LPA-induced calcium transients in RH7777 rat hepatoma cells expressing LPA3 receptor; No effect; format: functional, cell-based; method in brief: as §1
T3 sequence (Q9UBY5 whole entry): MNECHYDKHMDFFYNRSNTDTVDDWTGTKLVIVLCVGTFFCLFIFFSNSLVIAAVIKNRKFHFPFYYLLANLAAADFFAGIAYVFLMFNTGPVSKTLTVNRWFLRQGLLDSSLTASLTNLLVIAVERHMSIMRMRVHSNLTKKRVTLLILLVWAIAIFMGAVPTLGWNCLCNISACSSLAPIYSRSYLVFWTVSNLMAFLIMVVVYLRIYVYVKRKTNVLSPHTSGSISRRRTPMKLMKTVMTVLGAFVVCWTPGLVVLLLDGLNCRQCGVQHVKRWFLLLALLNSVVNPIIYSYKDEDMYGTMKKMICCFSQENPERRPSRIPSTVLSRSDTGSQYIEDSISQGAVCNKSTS

[7] = molecular target: T3, Lysophosphatidic acid receptor 3; assay: (§4) Inhibition of LPA-induced calcium transients in RH7777 rat hepatoma cells expressing LPA3 receptor; format: functional, cell-based; method in brief: as §1
[8] = molecular target: T3, Lysophosphatidic acid receptor 3; assay: Binding affinity for Lysophosphatidic acid receptor 3 expressed in RH7777 rat hepatoma cells; format: cell-based; method in brief: as §1
[9] = molecular target: T2, Lysophosphatidic acid receptor 1; assay: Binding affinity for Lysophosphatidic acid receptor 1 expressed in RH7777 rat hepatoma cells; format: cell-based; method in brief: as §1
[10] = molecular target: T1, Lysophosphatidic acid receptor 2; assay: Binding affinity for Lysophosphatidic acid receptor 2 expressed in RH7777 rat hepatoma cells; format: cell-based
[11] = molecular target: T2, Lysophosphatidic acid receptor 1; assay: (§5) Inhibition of LPA-induced calcium transients in RH7777 rat hepatoma cells expressing LPA1 receptor; format: functional, cell-based; method in brief: as §1
Homo sapiens [12] = species on record: Homo sapiens; assay: Concentration of compound (after 5 min of addition) that induce LPA expressed in human platelets; format: functional
Method in brief: (§6)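 Washed human platelets, aspirin-treated and isolated with apyrase, at 4 × 10^5/μL in HEPES buffer pH 7.4, stirred at 37 °C. Lipids given as BSA complexes (4:1). Shape change read as the fall in light transmission in an aggregometer. […] Mean ± SD across different donors.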

Homo sapiens [13] = species on record: Homo sapiens; assay: Maximal shape change of human platelets induced by the compound; format: functional; method in brief: as §6
Homo sapiens [14] = species on record: Homo sapiens; assay: Inhibitory concentration of compound (after 5 min of incubation) against LPA human platelets
[15] = molecular target: T1, Lysophosphatidic acid receptor 2; assay: (§7) Inhibition of LPA-induced calcium transients in RH7777 rat hepatoma cells expressing LPA2 receptor; format: functional, cell-based; method in brief: as §1
[16] = Percent maximal efficacy in PC-3 cells; format: functional, Homo sapiens; method in brief: as §2
[17] = molecular target: T1, Lysophosphatidic acid receptor 2; assay: as §7; format: functional, cell-based; remark: listed apart in the source
[18] = molecular target: T3, Lysophosphatidic acid receptor 3; assay: as §4; format: functional, cell-based; remark: listed apart in the source
[19] = molecular target: T2, Lysophosphatidic acid receptor 1; assay: as §5; format: functional, cell-based; remark: listed apart in the source
[20] = Homo sapiens, PC-3, read-out: IC50

T1 sequence (Q9HBW0 whole entry): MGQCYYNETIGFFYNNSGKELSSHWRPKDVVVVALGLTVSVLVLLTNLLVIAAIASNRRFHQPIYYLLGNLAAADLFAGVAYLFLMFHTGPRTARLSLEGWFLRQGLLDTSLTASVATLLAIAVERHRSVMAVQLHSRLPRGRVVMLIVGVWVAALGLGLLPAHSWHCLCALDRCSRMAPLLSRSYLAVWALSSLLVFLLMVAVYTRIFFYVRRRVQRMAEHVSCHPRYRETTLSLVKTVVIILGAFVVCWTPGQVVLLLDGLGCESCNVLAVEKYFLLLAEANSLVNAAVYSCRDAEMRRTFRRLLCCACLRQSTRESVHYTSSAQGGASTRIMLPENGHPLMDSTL
T2 sequence (Q92633 whole entry): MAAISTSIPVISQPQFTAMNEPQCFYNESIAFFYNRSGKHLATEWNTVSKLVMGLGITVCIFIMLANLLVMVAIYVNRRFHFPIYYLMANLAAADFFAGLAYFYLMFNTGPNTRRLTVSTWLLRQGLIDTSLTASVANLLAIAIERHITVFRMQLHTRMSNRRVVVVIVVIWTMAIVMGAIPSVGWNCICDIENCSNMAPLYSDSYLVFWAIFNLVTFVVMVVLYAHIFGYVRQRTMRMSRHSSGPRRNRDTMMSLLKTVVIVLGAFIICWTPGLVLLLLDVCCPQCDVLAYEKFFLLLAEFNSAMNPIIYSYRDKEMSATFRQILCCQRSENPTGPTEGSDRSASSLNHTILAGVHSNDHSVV

| SMILES | IC50 [1] | IC50 [2, 20] | IC50 [3] | EC50 [4] | Ki [5] | EC50 [6] | IC50 [7] | Ki [8] | further results |
| --- | --- | --- | --- | --- | --- | --- | --- | --- | --- |
| CCCCCCCCCCOP(O)(O)=S [THIOPHOSPHORIC ACID DECYL ESTER] | Not Active | 1220 nM | Not Active | Not Active | 521 nM | Not Active |  |  |  |
| Cc1noc(-c2ccc(CSCCC(=O)O)cc2)c1NC(=O)OC(C)c1ccccc1Cl (stereo not drawn) | Not Active | 3380 nM |  | Not Active | 1740 nM | Not Active | 301 nM | 148 nM | EC50 [1]: Not Active; Ki [9]: 425 nM; Ki ([10]; rh7777): Not Active; IC50 [11]: 0.762 µM |
| CCCCCCCCCCCCP(=O)(O)O | Not Active | 2640 nM | Not Active | Not Active | 1270 nM | Not Active | 654 nM | 303 nM | EC50 [1]: Not Active |
| CC/C=C/CCCCCCCCOP(=O)(O)O | Not Active | 916 nM |  | Not Active | 390 nM | Not Active | 32 nM | 27 nM | EC50 (Homo sapiens [12]): 1500 nM; Emax (Homo sapiens [13]): 89%; IC50 (Homo sapiens [14]): 700 nM; EC50 [15]: 717 nM; IC50 [11]: > 10 µM |
| CCCC/C=C/CCCCCCCCOP(O)(O)=S | Not Active | 938 nM | Not Active | Not Active | 397 nM | Not Active | 28 nM | 14 nM | Emax [16]: 40%; EC50 [17]: 480 nM |
| CCCCCCCCCCCCCCC(F)(F)P(=O)(O)O | Not Active |  |  | Not Active |  | Not Active |  |  |  |
| CCCCCCCCCCP(=O)(O)O | Not Active | 3120 nM | Not Active | Not Active | 1500 nM | Not Active | 1200 nM | 680 nM | EC50 [1]: Not Active |
| CCCC/C=C/CCCCCCCCOP(=O)(O)O | Not Active | 241 nM |  | Not Active | 123 nM | Not Active | 96 nM | 58 nM | EC50 [17]: 397 nM |
| CCCCCCCCCCCCCCCC(=O)OC[C@@H](O)COP(=O)(O)O |  |  |  |  |  |  |  |  | EC50 (Homo sapiens [12]): 10 nM; Emax (Homo sapiens [13]): 120%; IC50 (Homo sapiens [14]): 17 nM |
| CC/C=C/CCCCCCCCCCOP(=O)(O)O | Not Active |  |  | Not Active |  | Not Active | 103 nM | 40 nM | EC50 [17]: 4100 nM |
| C=CCCCCCCCCOP(=O)(O)O | Not Active | 1510 nM |  | Not Active | 574 nM | Not Active |  |  | IC50 [11]: > 10 µM |
| CCCCCCCC/C=C/CCCCCCCC(=O)OCC(O)COP(=O)(O)O (stereo not drawn) [OLEOYL] |  |  |  |  |  |  |  |  | EC50 (Homo sapiens [12]): 9 nM; Emax (Homo sapiens [13]): 120% |
| CCCCCCCCCCCCOP(O)(O)=S [THIOPHOSPHORIC ACID DODECYL ESTER] | Not Active | 2840 nM | Not Active | Not Active | 1300 nM | Not Active |  |  |  |
| C=CCCCCCCCCOP(O)(O)=S | Not Active | 1000 nM | Not Active | Not Active | 533 nM | Not Active |  |  | EC50 [17]: > 10000 nM |
| CCCCCCCCCCCCOP(=O)(O)O [PHOSPHORIC ACID MONODODECYL ESTER] | Not Active |  |  | Not Active |  | Not Active | 128 nM | 61 nM | EC50 (Homo sapiens [12]): 250 nM; Ki [9]: 1350 nM; Emax (Homo sapiens [13]): 94%; IC50 (Homo sapiens [14]): 160 nM; IC50 [11]: 2.8 µM |
| CCCCCCCC/C=C/CCCCCCCCOP(=O)(O)O | Not Active |  | Not Active | Not Active |  | Not Active |  |  | EC50 [1]: Not Active; Emax [16]: 11%; IC50 [6]: Not Active |
| CCCCCCCC/C=C/CCCCCCCCOP(O)(O)=S | Not Active |  | Not Active |  |  |  |  |  | EC50 (Homo sapiens [12]): 16 nM; Emax [16]: 30%; Emax (Homo sapiens [13]): 1.12%; EC50 [18]: 546 nM; EC50 [19]: 193 nM; IC50 (Homo sapiens [14]): 18 nM; EC50 [17]: 244 nM; IC50 [6]: Not Active |
| CCCCCCCCCCOP(=O)(O)O [PHOSPHORIC ACID MONODECYL ESTER] | Not Active |  | Not Active | Not Active |  | Not Active | 384 nM | 121 nM |  |
| CCCCCCCCCCCCCCOP(O)(O)=S [THIOPHOSPHORIC ACID TETRADECYL ESTER] | Not Active |  | Not Active | Not Active |  | Not Active |  |  | EC50 [2]: Not Active; IC50 ([2]; pc-3): Not Active |
| CCCCC/C=C/CCCOP(=O)(O)O | Not Active | 1300 nM |  | Not Active | 735 nM | Not Active | 830 nM | 370 nM | EC50 [15]: > 10000 nM; IC50 [11]: > 10 µM |
| CCCCCCCCCCCCCCP(=O)(O)O |  | 9670 nM |  | Not Active | 4620 nM | Not Active | 3100 nM | 1120 nM | EC50 [1]: Not Active; Emax (Homo sapiens [13]): 0%; IC50 (Homo sapiens [14]): 33000 nM; IC50 [15]: 5.5 µM; Ki ([10]; read-out: Ki): 3.55 µM; IC50 [11]: ~10 µM |
